Measurements from ChEMBL document CHEMBL4823260, “From High-Throughput Screening to Target Validation: Benzo[d]isothiazoles as Potent and Selective Agonists of Human Transient Receptor Potential Cation Channel Subfamily M Member 5 Possessing In Vivo Gastrointestinal Prokinetic Activity in Rodents” (J Med Chem, 2021).

Key:
[1] = Drug concentration in C57BL6 mouse plasma at 1 mg/kg, po administered as single dose measured after 6 to 48 hrs by LC-MS/MS analysis; type: ADME, organism-based; details: in vivo, time 6-48 hrs
Procedure, shortened: (§1)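 Single oral dose of 1, 3 or 100 mg/kg in mouse. Plasma (ng/mL) and colon and ileum (ng/g) exposure sampled at 6, 24 and 48 h, and at 72 h for the top dose; mean values reported.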

[2] = Drug concentration in C57BL6 mouse colon at 1 mg/kg, po administered as single dose measured after 6 hrs by LC-MS/MS analysis; type: ADME, organism-based; details: read-out: Ct; procedure, shortened: as §1
[3] = Drug concentration in C57BL6 mouse colon at 1 mg/kg, po administered as single dose measured after 24 to 48 hrs by LC-MS/MS analysis; type: ADME, organism-based; details: in vivo, time 24-48 hrs; procedure, shortened: as §1
[4] = Drug concentration in C57BL6 mouse plasma at 3 mg/kg, po administered as single dose measured after 6 to 48 hrs by LC-MS/MS analysis; type: ADME, organism-based; details: in vivo, time 6-48 hrs; procedure, shortened: as §1
[5] = Drug concentration in C57BL6 mouse colon at 3 mg/kg, po administered as single dose measured after 6 hrs by LC-MS/MS analysis; type: ADME, organism-based; details: read-out: Ct; procedure, shortened: as §1
[6] = Drug concentration in C57BL6 mouse ileum at 3 mg/kg, po administered as single dose measured after 6 to 48 hrs by LC-MS/MS analysis; type: ADME, organism-based; details: in vivo, time 6-48 hrs; procedure, shortened: as §1
[7] = Drug concentration in C57BL6 mouse colon at 100 mg/kg, po administered as single dose measured after 24 hrs by LC-MS/MS analysis; type: ADME, organism-based; details: read-out: Ct; procedure, shortened: as §1
[8] = Drug concentration in C57BL6 mouse colon at 100 mg/kg, po administered as single dose measured after 48 hrs by LC-MS/MS analysis; type: ADME, organism-based; details: read-out: Ct; procedure, shortened: as §1
[9] = Drug concentration in C57BL6 mouse colon at 100 mg/kg, po administered as single dose measured after 72 hrs by LC-MS/MS analysis; type: ADME, organism-based; procedure, shortened: as §1
[10] = Drug concentration in C57BL6 mouse ileum at 100 mg/kg, po administered as single dose measured after 6 hrs by LC-MS/MS analysis; type: ADME, organism-based; details: read-out: Ct; procedure, shortened: as §1
[11] = Drug concentration in C57BL6 mouse ileum at 100 mg/kg, po administered as single dose measured after 24 hrs by LC-MS/MS analysis; type: ADME, organism-based; details: read-out: Ct; procedure, shortened: as §1
[12] = Drug concentration in C57BL6 mouse ileum at 100 mg/kg, po administered as single dose measured after 48 to 72 hrs by LC-MS/MS analysis; type: ADME, organism-based; details: in vivo, time 48-72 hrs; procedure, shortened: as §1
Mus musculus [13] = assay: Gastroprokinetic activity in CD-1 mouse assessed as stimulation of gastrointestinal motility by measuring fecal number at 1 mg/kg, po measured after 2 hrs (reference value: 5.3 +/-0.7); type: functional
Mus musculus [14] = assay: Gastroprokinetic activity in CD-1 mouse assessed as stimulation of gastrointestinal motility by measuring fecal number at 1 mg/kg, po measured after 3 hrs (reference value: 9.1 +/-1.1); type: functional
Mus musculus [15] = assay: Gastroprokinetic activity in CD-1 mouse assessed as stimulation of gastrointestinal motility by measuring fecal number at 10 mg/kg, po measured after 1 hrs (reference value: 3 +/-0.8); type: functional
Mus musculus [16] = assay: Gastroprokinetic activity in CD-1 mouse assessed as stimulation of gastrointestinal motility by measuring fecal number at 10 mg/kg, po measured after 2 hrs (reference value: 5.3 +/-0.7); type: functional
Mus musculus [17] = assay: Gastroprokinetic activity in CD-1 mouse assessed as stimulation of gastrointestinal motility by measuring fecal number at 10 mg/kg, po measured after 3 hrs (reference value: 9.1 +/-1.1); type: functional
Mus musculus [18] = assay: Gastroprokinetic activity in CD-1 mouse assessed as stimulation of gastrointestinal motility by measuring fecal number at 10 mg/kg, po measured after 6 hrs (reference value: 20.1 +/-1.4); type: functional
Mus musculus [19] = assay: Gastroprokinetic activity in CD-1 mouse assessed as stimulation of gastrointestinal motility by measuring fecal number at 100 mg/kg, po measured after 2 hrs (reference value: 5.3 +/-0.7); type: functional
Mus musculus [20] = assay: Gastroprokinetic activity in CD-1 mouse assessed as stimulation of gastrointestinal motility by measuring fecal number at 100 mg/kg, po measured after 3 hrs (reference value: 9.1 +/-1.1); type: functional
Mus musculus [21] = assay: Gastroprokinetic activity in CD-1 mouse assessed as stimulation of gastrointestinal motility by measuring fecal number at 100 mg/kg, po measured after 6 hrs (reference value: 20.1 +/-1.4); type: functional
Mus musculus [22] = assay: Gastroprokinetic activity in CD-1 mouse assessed as stimulation of gastrointestinal motility by measuring total fecal weight at 1 mg/kg, po measured after 1 hrs (reference value: 0.08 +/-0.02 g); type: functional
Mus musculus [23] = assay: Gastroprokinetic activity in CD-1 mouse assessed as stimulation of gastrointestinal motility by measuring total fecal weight at 1 mg/kg, po measured after 2 hrs (reference value: 0.13 +/-0.02 g); type: functional
Mus musculus [24] = assay: Gastroprokinetic activity in CD-1 mouse assessed as stimulation of gastrointestinal motility by measuring total fecal weight at 1 mg/kg, po measured after 3 hrs (reference value: 0.21 +/-0.03 g); type: functional
Mus musculus [25] = assay: Gastroprokinetic activity in CD-1 mouse assessed as stimulation of gastrointestinal motility by measuring total fecal weight at 1 mg/kg, po measured after 6 hrs (reference value: 0.43 +/-0.05 g); type: functional
Mus musculus [26] = assay: Gastroprokinetic activity in CD-1 mouse assessed as stimulation of gastrointestinal motility by measuring total fecal weight at 10 mg/kg, po measured after 1 hrs (reference value: 0.08 +/-0.02 g); type: functional
[27] = Effect on locomotor activity in CD-1 mouse at 1 to 100 mg/kg, po measured up to 6 hrs; type: organism-based; details: in vivo, dose 1-100 mg/kg
[28] = Toxicity in CD-1 mouse assessed as effect on behavioral change at 1 to 100 mg/kg, po measured up to 6 hrs; type: organism-based; details: in vivo, dose 1-100 mg/kg
Procedure, shortened: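 CD-1 mice dosed orally at 1, 10 or 100 mg/kg or with formulation vehicle (N = 12/group). General health status, locomotion and general behaviour observed at 1, 2, 3 and 6 h after treatment, alongside fecal collection in single grid-floored cages.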

Mus musculus [29] = assay: Gastroprokinetic activity in CD-1 mouse assessed as stimulation of gastrointestinal motility by measuring total fecal weight at 10 mg/kg, po measured after 6 hrs (reference value: 0.43 +/-0.05 g)
[30] = Clast in CD-1 mouse at 1 mg/kg, iv measured up to 24 hrs; type: ADME, organism-based; details: in vivo, read-out: Clast
[31] = Half life in CD-1 mouse at 1 mg/kg, iv measured up to 24 hrs; type: ADME, organism-based; details: in vivo
[32] = AUClast in CD-1 mouse at 1 mg/kg, iv measured up to 24 hrs; type: ADME, organism-based; design: route intravenous, dose 1 mg/kg, time <=24; details: in vivo
[33] = Clast in CD-1 mouse at 10 mg/kg, po measured up to 24 hrs; type: ADME, organism-based; details: in vivo, read-out: Clast
[34] = AUClast in CD-1 mouse at 10 mg/kg, po measured up to 24 hrs; type: ADME, organism-based; design: route oral, dose 10 mg/kg, time <=24; details: in vivo
[35] = Oral bioavailability in CD-1 mouse at 10 mg/kg measured up to 24 hrs; type: ADME, organism-based; details: in vivo

Clc1cnc(CNc2cc3sncc3cc2Cl)s1
Cp [1]: < 20 ng/mL
concentration at 6 h [2]: 63.8 ng/g
Ct [3]: < 20 ng/mL
Cp [4]: < 20 ng/mL
concentration at 6 h [5]: 143 ng/g
Ct [6]: < 20 ng/mL
concentration at 24 h [7]: 164 ng/g
concentration at 48 h [8]: 58 ng/g
concentration at 72 h [9]: < 20 ng/mL
concentration at 6 h [10]: 7380 ng/g
concentration at 24 h [11]: 202 ng/g
Ct [12]: < 20 ng/mL
Activity (Mus musculus [13]): 7.5
Activity (Mus musculus [14]): 11.8
Activity (Mus musculus [15]): 3.4
Activity (Mus musculus [16]): 7.3
Activity (Mus musculus [17]): 10.3
Activity (Mus musculus [18]): 18.5
Activity (Mus musculus [19]): 10.2
Activity (Mus musculus [20]): 13
Activity (Mus musculus [21]): 16.3
Activity (Mus musculus [22]): 0.09 g
Activity (Mus musculus [23]): 0.15 g
Activity (Mus musculus [24]): 0.23 g
Activity (Mus musculus [25]): 0.45 g
Activity (Mus musculus [26]): 0.08 g
Activity [27]: Non-Toxic
Activity [28]: Non-Toxic
Activity (Mus musculus [29]): 0.39 g

Clc1cnc(CNc2ccc3cnsc3c2)s1
concentration at 24 h [30]: 2.99 ng/mL
half-life [31]: 48.6 min
AUClast [32]: 541 ng·h/mL
concentration at 24 h [33]: 2.76 ng/mL
AUC(0-t) at 24 h [34]: 94.3 ng·h/mL
bioavailability [35]: 1.54%
